Data from paper PMC13031150 (Acta Pharmaceutica Sinica. B, 2025).

Columns and labels:
[1] = system: VCP phosphorylation in KBM5-T315I cells; test: VCP phosphorylation in cells; assay type: cell-based, human; settings: 50 μmol/L NG52, 24 h
Method in brief: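 KBM5-T315I cells were treated 24 h with test compound. Lysates were immunoprecipitated with anti-VCP antibody and immunoblotted with a pan-phospho-Ser/Thr antibody.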

BCR-ABL = BCR-ABL protein level by Western blot; assay type: cell-based, human; settings: KBM5-T315I, NG52 0–50 μmol/L, 24 h, dose-dependent
KBM5-T315I cells [2] = test: Autophagy readouts; assay type: cell-based, human
KBM5-T315I xenograft = test: Subcutaneous KBM5-T315I xenograft in NOD/SCID mice; assay type: in vivo, mouse; settings: CPU-216 20 mg/kg, NG52 100 mg/kg
KBM5-T315I cells [3] = test: LDH / lactate production; assay type: cell-based, human; settings: NG52 6.25–50 μmol/L, 24 h
VCP-KD-KBM5-T315I cells = test: CCK-8 cell viability with synergy analysis in VCP-knockdown cells; assay type: cell-based, human; settings: NG52 combined with imatinib, 24 h
Method in brief: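 Viability was read by CCK-8, and δ-scores were computed in SynergyFinder (>10 synergy, <−10 antagonism).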

KBM5 cells = test: CCK-8 cell viability assay, including SynergyFinder synergy analysis; assay type: cell-based, human; settings: NG52 combined with imatinib, KBM5, 24 h, CCK-8, SynergyFinder
Method in brief: (§1)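 Viability was read by CCK-8. […] A second test compound, 0–80 μmol/L alone or with a TKI, was given for 12 h. δ-scores came from SynergyFinder: >10 synergy, <−10 antagonism. SEM, n = 3.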

KBM5-T315I cells [4] = test: as above; assay type: cell-based, human
Method in brief: as §1

[5] = system: KBM5-T315I cells-bearing NOD/SCID mice; test: Tail-vein KBM5-T315I leukemia model in NOD/SCID mice; assay type: in vivo, mouse; settings: single agent: imatinib 100 mg/kg, CPU-216 20 mg/kg
Method in brief: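 Female NOD/SCID mice aged 4–6 weeks received sublethal irradiation (1.8 Gy), then KBM5-T315I cells by tail vein within 24 h. After 7 days of engraftment, dosing was on alternate days for 4 weeks, with saline as vehicle. Peripheral-blood human CD45⁺ cells were measured by flow cytometry, along with spleen weight and Kaplan–Meier survival. SEM, n ≥ 3.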

[6] = system: KBM5-T315I-PGK1-KD, PGK1-OE and PGK1-T378P cells; test: CCK-8 cell viability in PGK1-modified KBM5-T315I cells; assay type: cell-based, human; settings: KBM5-T315I-PGK1-KD versus KBM5-T315I, 24 h
Method in brief: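 KBM5-T315I lines were empty-vector (NC), PGK1-overexpressing (OE), shPGK1 knockdown (KD), or KD re-transfected with PGK1-WT or PGK1-T378P cDNA. […] WT, OE, KD and T378P cells received test compound 0–80 μmol/L for […]. Viability was read by CCK-8; SEM, n = 3.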

[7] = KBM5-T315I, Western blot, NG52 dose-dependent, CPU-216 0–6 μmol/L, 0–12 h

CC(C)n1cnc2c(Nc3cccc(Cl)c3)nc(NCCO)nc21 [NG52]
VCP phosphorylation levels [1]: reduction | BCR-ABL expression (BCR-ABL): reduced | Formation of LC3 puncta (KBM5-T315I cells [2]; KBM5-T315I transfected with GFP-LC3B): promote | Beclin 1 ubiquitination (KBM5-T315I cells [2]; KBM5-T315I, NG52 50 μmol/L with 10 μmol/L MG132, 24 h): decreased | Beclin 1 expression and LC3B-II/LC3B-I ratio (KBM5-T315I cells [2]; [7]): increased | SQSTM1 expression (KBM5-T315I cells [2]; [7]): reducing | Autophagic vesicles (transmission electron microscopy) (KBM5-T315I cells [2]; KBM5-T315I, NG52 50 μmol/L, CPU-216 6 μmol/L): marked increase | LC3B-II expression in tumor (immunofluorescence) (KBM5-T315I xenograft; imatinib 100 mg/kg): increased | SQSTM1 expression in tumor (immunofluorescence) (KBM5-T315I xenograft; imatinib 100 mg/kg): decreased | Tumor proliferation (Ki-67 staining) (KBM5-T315I xenograft; imatinib 100 mg/kg): significantly reduced | Tumor volume (KBM5-T315I xenograft; intragastric every 48 h, 21 days): reduce | Effect on LDH levels (KBM5-T315I cells [3]): no significant effect | Synergy score (δ-score) (VCP-KD-KBM5-T315I cells): 7.57 | Synergy score (δ-score) (KBM5 cells): −7.32 | Inhibitory effect on cell viability, KBM5-T315I versus KBM5 (KBM5-T315I cells [4]; 0–400 μmol/L, 24 h, CCK-8): better inhibitory effect on KBM5-T315I | Synergy score (KBM5-T315I cells [4]; NG52 combined with imatinib, KBM5-T315I pretreated with 3 μmol/L PKM2-IN-1): 15.16 | Synergy score (δ-score) (KBM5-T315I cells [4]; NG52 combined with imatinib, NC (empty vector control) KBM5-T315I cells, 24 h): 15.66 | Synergy score (δ-score) (KBM5-T315I cells [4]; NG52 combined with ponatinib, KBM5-T315I, 24 h, CCK-8, SynergyFinder): 10.11

CC1=C(CSC(=S)N2CCCCC2)C(=O)c2ccccc2C1=O [PKM2-IN-1]
Effect on proliferation (KBM5-T315I cells [4]; 3 μmol/L, 24 h, CCK-8, KBM5-T315I): did not affect | Synergy score (KBM5-T315I cells [4]; PKM2-IN-1 combined with imatinib, KBM5-T315I): −4.49

Cc1ccc(NC(=O)c2ccc(CN3CCN(C)CC3)cc2)cc1Nc1nccc(-c2cccnc2)n1 [imatinib]
Reduction of proportion of cells in the blood (HuCD45) [5]: less pronounced | Splenomegaly [5]: alleviated | Sensitivity of PGK1-knockdown cells to the TKI [6]: increased sensitivity

Cc1ccc(C(=O)Nc2ccc(CN3CCN(C)CC3)c(C(F)(F)F)c2)cc1C#Cc1cnc2cccnn12 [ponatinib]
Sensitivity of PGK1-knockdown cells to the TKI [6]: increased sensitivity
